As usually defined, the IC50 is the concentration at which inhibition is half-maximal.

Where two headings read alike, the source gives them in different places.

Data on three compounds can be found in article PMC9930943 (Asian Pacific Journal of Cancer Prevention : APJCP, 2022).

Assay [1] deals with U-87MG cells. The experiment in a line: PI staining cell cycle analysis by flow cytometry. The assay is classed as cell-based, human. To be noted: 11.91 µM, 24 hours. In short, it runs like this:
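6 × 10⁵ U-87MG cells/well attached for 24 h, then given 11.91 µM for 24 h. Detached with trypsin-EDTA at 37°C for 2 min, fixed in cold 70% ethanol for 1 h. Stained 30 min at RT in the dark in 1 ml 0.1% sodium citrate with 0.05 mg PI and 50 µg RNase. Sub-G1, G0/G1, S and G2/M percentages by flow cytometry.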
For orientation: A flow cytometer gives signals particle by particle.

The next assay relates to AGO1522 cells. Put plainly: MTT cell viability assay, AGO1522. The assay is classed as cell-based, human. To be noted: for IC50: Homo sapiens, Skin fibroblast. The method in brief: (§1)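 U-87MG (RPMI-1640, 7.5 × 10³ cells/well, 24 h attachment) and AGO1522 (low-glucose DMEM) grown with 10% FBS and pen/strep at 37°C, 5% CO₂. DMSO stocks diluted in medium to 3, 6.25, 12.5, 25, 50 and 100 µM, for 24 and 48 h. MTT 5 mg/ml for 4 h, formazan dissolved in DMSO, A570 nm. Viability relative to untreated cells; IC50 calculated. Triplicates, three experiments.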
Background: Formazan colour is commonly taken as a measure of viable cells.

Assay [2] has as its system intracellular ROS in U-87MG cells. Put plainly: Intracellular ROS assay with DCFH-DA probe. Type of assay: cell-based, human. To be noted: 11.91 M (so in the source), 12 hours, P < 0.01. In short, it runs like this:
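6 × 10⁵ U-87MG cells/well attached for 24 h, then given 11.91 µM for 12 h. Loaded with DCFH-DA (10 µM final) in serum-free medium for 30 min at 37°C in the dark and washed twice with RPMI 1640. DCF fluorescence of 1 × 10⁴ cells read on a fluorescence plate reader as RFU. Three independent experiments.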

In assay [3] the test system is caspase-3 activity in U-87MG cells. Put plainly: Caspase-3/CPP32 fluorometric activity assay. The assay is classed as cell-based, human. To be noted: 11.91 µM, 24 hours (method: 12 hours), P<0.01.
The subject of assay [4] is U-87MG cells. The experiment in a line: MTT cell viability assay, U-87MG. Type of assay: cell-based. The note with it: Homo sapiens. In short, it runs like this: as §1
The mark [5] stands for this setting: 24 h, read-out: IC50 U-87MG 24 hours.
[6] abbreviates: 48 h, read-out: IC50 U-87MG 48 hours.
Where [7] appears, read: 24 h, read-out: IC50 AGO1522 24 hours.
[8] abbreviates: 48 h, read-out: IC50 AGO1522 48 hours.

As for “5-(6-bromo-2-chloroquinolin-3-yl)-9a-hydroxy-8,8-dimethyl-4-nitro-2,3,5,5a,7,8,9,9a-octahydroimidazo[1,2-a]quinolin-6(1H)-one [5c]”, the “cells in G1” value with U-87MG cells [1] is on record as 41%. Also, the “effects on normal skin cells of AGO1522” value in the assay with AGO1522 cells (AGO1522 cells, in words) is listed as “minimal effects”. The “level of ROS compared to unexposed cells” value in assay [2] is “significantly higher”. The “caspase 3 activation compared to unexposed cells” value in assay [3] is recorded as “significant increase”.
As for `O=c1[nH]c(O)c(C2C([N+](=O)[O-])=C3NCCN3c3nc4cc(Cl)ccc4cc32)c(=O)[nH]1` (stereo not drawn) [5e, 5-(9-chloro-4-nitro-1,2,3,5-tetrahydrobenzo[g]imidazo[1,2-a] [1,8]naphthyridin-5-yl) -6-hydroxypyrimidine-2,4 (1H, 3H) -dione], the IC50 in the assay with U-87MG cells [4] (setting [5]) was 22.6 ± 0.84 µM; in the assay on U-87MG cells [4] (setting [6]), 16.3 ± 1.03 µM; in the assay with AGO1522 cells (setting [7]) it was 43 ± 0.89 µM; in the assay with AGO1522 cells (setting [8]), 22.9 ± 0.95 µM.
In the case of `CC(=O)O[C@H]1C(=O)[C@@]2(C)[C@H]([C@H](OC(=O)c3ccccc3)[C@]3(O)C[C@H](OC(=O)[C@H](O)[C@@H](NC(=O)c4ccccc4)c4ccccc4)C(C)=C1C3(C)C)[C@]1(OC(C)=O)CO[C@@H]1C[C@@H]2O` [Paclitaxel, reference compound], the 50% inhibitory concentration (IC50) in the assay on U-87MG cells [4] (setting [5]) came out at 17.4 ± 0.85 µM; in the assay with U-87MG cells [4] (setting [6]), 42.2 ± 0.78 µM; in the assay on AGO1522 cells (setting [7]), 42.9 ± 1.42 µM; with AGO1522 cells (setting [8]) it was 25.8 ± 1.09 µM.
